Common to all, as to type: functional
Assay [1] has as its system Aspergillus flavus. The assay can be described thus: Antifungal activity against Aspergillus flavus ATCC 9170 after 48 hrs by broth microdilution technique. Particulars: ATCC 9170, 48 h. The method in brief: (§1)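 CLSI broth microdilution: M-27 A2 for yeasts and M-38 A for filamentous fungi. Medium is RPMI-1640 buffered to pH 7.0 with MOPS. Compound is diluted twofold from 250 to 0.98, final DMSO ≤2%. Inoculum is 1–5 × 10³ CFU/mL. Plates are incubated at 35 °C in a moist, dark chamber and read visually at 48 h. MIC100 is the lowest concentration giving total growth inhibition versus drug-free control.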
Background: Broth dilution looks for growth in wells or tubes with falling amounts of substance.

Assay [2] relates to Aspergillus niger. Nature of the assay: Antifungal activity against Aspergillus niger ATCC 9029 after 48 hrs by broth microdilution technique. Particulars: ATCC 9029, 48 h. The method in brief: as §1
The test system of assay [3] is Nannizzia gypsea. The assay can be described thus: Antifungal activity against Microsporum gypseum C115 after 48 hrs by broth microdilution technique. Put shortly:
as §1

In assay [4] the test system is Trichophyton rubrum. The assay can be described thus: Antifungal activity against Trichophyton rubrum C110 after 48 hrs by broth microdilution technique. Particulars: read-out: MIC. The method in brief:
as §1

Assay [5] deals with Trichophyton mentagrophytes. The assay can be described thus: Antifungal activity against Trichophyton mentagrophytes ATCC 9972 after 48 hrs by broth microdilution technique. Particulars: ATCC 9972, 48 h. The method in brief: as §1
The test system of assay [6] is Candida albicans. Nature of the assay: Antifungal activity against Candida albicans ATCC 10231 after 48 hrs by broth microdilution technique. To be noted: ATCC 10231, 48 h. Put shortly:
as §1

Assay [7] has as its system Saccharomyces cerevisiae. The assay can be described thus: Antifungal activity against Saccharomyces cerevisiae ATCC 9763 after 48 hrs by broth microdilution technique. To be noted: ATCC 9763, 48 h. Put shortly: as §1
Assay [8] deals with Cryptococcus neoformans. Nature of the assay: Antifungal activity against Cryptococcus neoformans ATCC 32264 after 48 hrs by broth microdilution technique. To be noted: ATCC 32264, 48 h. Put shortly:
as §1

In assay [9] the test system is Aspergillus fumigatus. Nature of the assay: Antifungal activity against Aspergillus fumigatus ATTC 26934 after 48 hrs by broth microdilution technique. The method in brief: as §1

Converted amounts (≈) assume the structure as drawn. Bounds are passed on as bounds.

One may read the MIC as the lowest concentration found to suppress growth. Consider `Cc1ccc([N+](=O)[O-])c2c(C)cc(-c3ccncc3)nc12`, for which the minimal inhibitory concentration (MIC) in assay [1], in assay [2], in [3], in [4], in [5] and in assay [6] was above 250 µg/mL each time. The minimal inhibitory concentration (MIC) in [7], in assay [8] and in [9] was above 250 µg/mL each time.

For `Nc1cccc(-c2ccc3cc(Cl)ccc3n2)c1`, the MIC is above 250 µg/mL in assay [1]; above 250 µg/mL in assay [2]; 125 µg/mL (≈ 491 µM) in [3]; 125 µg/mL (≈ 491 µM) in [4]; 125 µg/mL (≈ 491 µM) in assay [5]; above 250 µg/mL in assay [6]. In addition, the minimal inhibitory concentration (MIC) in [7], in assay [8] and in [9] was above 250 µg/mL throughout.

For the compound `CCc1ccc2ccc(-c3ccc4c(c3)OCO4)nc2c1`, the MIC in assay [1], in [2], in assay [3], in [4], in assay [5] and in [6] was above 250 µg/mL each time. The minimum inhibitory concentration (MIC) in assay [7], in assay [8] and in [9] was above 250 µg/mL throughout.

Consider `COc1ccc2nc(-c3ccc4c(c3)OCO4)ccc2c1`, for which the MIC in assay [1], in [2], in [3], in assay [4], in [5] and in [6] was above 250 µg/mL in each case. The minimum inhibitory concentration (MIC) in [7], in [8] and in assay [9] was above 250 µg/mL in each case.

For `Clc1ccc2nc(-c3ccco3)ccc2c1`, the minimum inhibitory concentration (MIC) in [1], in assay [2], in assay [3], in assay [4], in [5] and in [6] was above 250 µg/mL throughout. For the same compound, the MIC in assay [7], in assay [8] and in assay [9] was above 250 µg/mL throughout.

Consider `Fc1ccc2nc(-c3ccccc3)ccc2c1`, for which the minimum inhibitory concentration (MIC) in assay [1] is above 250 µg/mL; in assay [2], above 250 µg/mL; in assay [3], 250 µg/mL (≈ 1120 µM); in [4], 250 µg/mL (≈ 1120 µM); in [5], 250 µg/mL (≈ 1120 µM); in [6], above 250 µg/mL. In addition, the MIC in assay [7], in assay [8] and in assay [9] was above 250 µg/mL throughout.

In the case of `O=[N+]([O-])c1cccc(-c2ccc3cc(F)ccc3n2)c1`, the MIC in assay [1], in [2], in assay [3], in assay [4], in assay [5] and in assay [6] was above 250 µg/mL throughout. Moreover, the MIC in [7], in [8] and in assay [9] was above 250 µg/mL throughout.

For `Cc1cc(-c2ccncc2)nc2c(C(C)C)ccc([N+](=O)[O-])c12`, the minimal inhibitory concentration (MIC) in assay [1], in [2], in assay [3], in [4], in assay [5] and in assay [6] was above 250 µg/mL each time. Besides, the minimal inhibitory concentration (MIC) in [7], in assay [8] and in assay [9] was above 250 µg/mL each time.

Regarding `O=[N+]([O-])c1cccc(-c2ccc3cc(Cl)ccc3n2)c1`, the minimal inhibitory concentration (MIC) in assay [1], in [2], in assay [3], in assay [4], in assay [5] and in [6] was above 250 µg/mL in each case. The MIC in assay [7], in [8] and in assay [9] was above 250 µg/mL throughout.

With `Cc1cc(-c2ccccc2)nc2ccccc12`, the MIC in assay [1] is above 250 µg/mL; in [2], above 250 µg/mL; in [3], 12.5 µg/mL (≈ 57 µM); in assay [4], 25 µg/mL (≈ 114 µM); in assay [5], 12.5 µg/mL (≈ 57 µM); in [6] it was above 250 µg/mL. Moreover, the values for the MIC in [7], in assay [8] and in assay [9] were above 250 µg/mL, 250 µg/mL (≈ 1140 µM) and above 250 µg/mL, respectively.

For the compound `CCc1ccc2nc(-c3ccccc3)ccc2c1`, the MIC is above 250 µg/mL in [1]; above 250 µg/mL in assay [2]; 250 µg/mL (≈ 1070 µM) in [3]; 250 µg/mL (≈ 1070 µM) in [4]; 250 µg/mL (≈ 1070 µM) in assay [5]; above 250 µg/mL in [6]. The MIC in assay [7], in [8] and in assay [9] was above 250 µg/mL each time.

For the compound `CCc1cccc2c(C)cc(-c3ccncc3)nc12`, the MIC in [1], in [2], in assay [3], in assay [4], in [5] and in assay [6] was above 250 µg/mL each time. Besides, the MIC in [7], in assay [8] and in [9] was above 250 µg/mL in each case.

Turning to `Clc1ccc2nc(-c3cccs3)ccc2c1`, the minimum inhibitory concentration (MIC) in [1], in assay [2], in [3], in assay [4], in [5] and in assay [6] was above 250 µg/mL throughout. Further, the MIC in [7], in assay [8] and in assay [9] was above 250 µg/mL throughout.

Take `O=[N+]([O-])c1ccc2nc(-c3ccccc3)ccc2c1`: the MIC in [1], in [2], in assay [3], in [4], in [5] and in assay [6] was above 250 µg/mL in each case. In addition, the MIC in assay [7], in [8] and in assay [9] was above 250 µg/mL throughout.

As for `COc1ccc2nc(-c3cccs3)ccc2c1`, the minimum inhibitory concentration (MIC) in assay [1], in assay [2], in [3], in [4], in assay [5] and in assay [6] was above 250 µg/mL throughout. In addition, the minimum inhibitory concentration (MIC) in [7], in [8] and in assay [9] was above 250 µg/mL in each case.

As for `CCc1ccc2nc(-c3cccc([N+](=O)[O-])c3)ccc2c1`, the minimal inhibitory concentration (MIC) in assay [1], in assay [2], in assay [3], in [4], in assay [5] and in assay [6] was above 250 µg/mL each time. For the same compound, the MIC in assay [7], in assay [8] and in assay [9] was above 250 µg/mL in each case.

Regarding `Cc1cc(C)c2ccc(-c3ccccc3)nc2c1`, the minimum inhibitory concentration (MIC) in [1], in [2], in assay [3], in assay [4], in assay [5] and in assay [6] was above 250 µg/mL in each case. Further, the minimum inhibitory concentration (MIC) in assay [7], in assay [8] and in [9] was above 250 µg/mL in each case.

As to `Cc1ccc2nc(-c3ccc4c(c3)OCO4)ccc2c1`, the MIC in [1], in assay [2], in [3], in assay [4], in assay [5] and in assay [6] was above 250 µg/mL each time. Also, the MIC in assay [7], in assay [8] and in assay [9] was above 250 µg/mL each time.

For the compound `c1ccc2nc(-c3ccc4c(c3)OCO4)ccc2c1`, the minimal inhibitory concentration (MIC) in assay [1], in [2], in assay [3], in assay [4], in assay [5] and in assay [6] was above 250 µg/mL throughout. The MIC in assay [7], in assay [8] and in assay [9] was above 250 µg/mL throughout.

Turning to `Clc1ccc2nc(-c3ccccc3)ccc2c1`, the minimum inhibitory concentration (MIC) in [1], in assay [2], in [3], in assay [4], in assay [5] and in [6] was above 250 µg/mL each time. In addition, the MIC in assay [7], in assay [8] and in assay [9] was above 250 µg/mL each time.

Consider `Oc1ccc2nc(-c3ccccc3)ccc2c1`, for which the MIC in assay [1] was above 250 µg/mL; in assay [2] it was above 250 µg/mL; in [3], 125 µg/mL (≈ 565 µM); in assay [4] it was 125 µg/mL (≈ 565 µM); in assay [5] it was 250 µg/mL (≈ 1130 µM); in [6] it was above 250 µg/mL. The MIC in [7], in assay [8] and in assay [9] was above 250 µg/mL throughout.

As for `COc1ccc2nc(-c3ccco3)ccc2c1`, the minimal inhibitory concentration (MIC) in assay [1] was above 250 µg/mL; in [2], above 250 µg/mL; in assay [3], 125 µg/mL (≈ 555 µM); in assay [4], 125 µg/mL (≈ 555 µM); in assay [5] it was 125 µg/mL (≈ 555 µM); in assay [6] it was above 250 µg/mL. Further, the minimal inhibitory concentration (MIC) in [7], in assay [8] and in assay [9] was above 250 µg/mL in each case.

With `COc1cc(OC)c2nc(-c3ccc4c(c3)OCO4)ccc2c1`, the minimum inhibitory concentration (MIC) in assay [1], in assay [2], in assay [3], in assay [4], in [5] and in assay [6] was above 250 µg/mL in each case. In addition, the MIC in assay [7], in [8] and in [9] was above 250 µg/mL throughout.

Consider `c1ccc(-c2ccc3cc4c(cc3n2)OCO4)cc1`, for which the MIC is above 250 µg/mL in assay [1]; above 250 µg/mL in [2]; 250 µg/mL (≈ 1000 µM) in [3]; 250 µg/mL (≈ 1000 µM) in assay [4]; 250 µg/mL (≈ 1000 µM) in [5]; above 250 µg/mL in [6]. The minimum inhibitory concentration (MIC) was above 250 µg/mL in [7], 125 µg/mL (≈ 501 µM) in assay [8] and above 250 µg/mL in assay [9].

These data come from ChEMBL document CHEMBL1140069, “In vitro antifungal activity of polyfunctionalized 2-(hetero)arylquinolines prepared through imino Diels-Alder reactions” (2008).
